Our source for the IC50 values is ChEMBL document CHEMBL1125137, “Synthesis and structure-activity relationships of N,N'-di-o-tolylguanidine analogues, high-affinity ligands for the haloperidol-sensitive sigma receptor” (J Med Chem, 1990).

The target in the first test is Glutamate [NMDA] receptor. Description: In vitro inhibitory activity against [3H]-TCP binding to PCP receptor in guinea pig brain membrane homogenates. The test is classed as cell membranes, Cavia porcellus. In short, it runs like this:
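Displacement of 1.8 nM [3H]TCP (100 Ci/mmol) from guinea pig brain membranes (800 μg protein/mL, 50 mM Tris-HCl pH 7.4). Incubation 45 min at room temperature. Nonspecific binding defined by 10 μM PCP. Vacuum filtration on glass-fiber filters, two washes, scintillation counting. IC50 interpolated from semilog displacement curves.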
With `CNC(=N)NC`, the IC50 was over 10 µM. Still for that read-out and setting: with `Cc1ccccc1NC(=N)Nc1ccccc1C` [DITOLYLGUANIDINE] the figure was 7.8 µM. Same read-out and setting: the value for `NC(=Nc1ccc(Br)cc1)Nc1ccc(Br)cc1` was 34 µM; that for `N=C(NCc1ccccc1)NCc1ccccc1` was 6.8 µM. Still for that read-out and setting: the value for `Cc1ccccc1/N=C(\N)NC12CC3CC(CC(C3)C1)C2` was 32 µM; that for `Cc1ccccc1NC(N)=Nc1ccccc1[N+](=O)[O-]` was 2.1 µM; that for `Cc1cc([N+](=O)[O-])ccc1NC(N)=Nc1cccc(O)c1` was 37 µM. In the case of `CCc1cccc(NC(=N)Nc2cccc(CC)c2)c1`, the IC50 is 0.082 µM. Same read-out and setting: the value for `Cc1cccc(C)c1N=C(N)Nc1c(C)cccc1C` was 32 µM; that for `NC1=NCCN1c1ccccc1` was over 10 µM; that for `N=C(Nc1ccccc1C(F)(F)F)Nc1ccccc1C(F)(F)F` was 4.15 µM. As for `Cc1ccccc1N=C(N)Nc1ccccc1I`, the IC50 is 2.05 µM. The same measure, in the same setting: with `NC(=NC1CCCCC1)NC1CCCCC1` the figure was over 10 µM. With `NC(=Nc1ccccc1I)Nc1ccccc1I`, the IC50 was 0.21 µM. Same read-out and setting: with `Cc1ccccc1/N=C(/N)Nc1c(C)cccc1C` the figure was 1.9 µM; with `Cc1cccc(NC(=N)Nc2cccc(C)c2)c1`, 0.37 µM.

The molecule `Cc1ccccc1/N=C(/N)Nc1ccc([N+](=O)[O-])cc1C` had an IC50 of 5.7 µM. Still for that read-out and setting: the value for `NC1=Nc2ccccc2CN1c1ccccc1` was over 10 µM; that for `Cc1ccccc1N=C(N)Nc1ccccc1N` was 12 µM. `Cc1ccccc1/N=C(/N)Nc1cccc(O)c1` yielded an IC50 of 2.5 µM. For the molecule `CCc1ccccc1N=C(N)Nc1ccccc1CC`, the IC50 was determined as 0.358 µM. Still for that read-out and setting: with `CN=C(NC1CCCCC1)NC1CCCCC1` the figure was over 10 µM; with `N=C(Nc1ccccc1)Nc1ccccc1`, 3.45 µM; with `N=C(NC1C2CC3CC(C2)CC1C3)NC1C2CC3CC(C2)CC1C3` (stereo not drawn), over 10 µM. Still for that read-out and setting: the value for `Cc1ccccc1N=C(N)NC1CCCCC1` was over 10 µM; that for `Cc1cc([N+](=O)[O-])ccc1NC(=N)Nc1ccc([N+](=O)[O-])cc1C` was 4.3 µM. The same measure, in the same setting: the value for `Cc1cc(N)ccc1NC(=N)Nc1ccc(N)cc1C` was over 100 µM. The molecule `Cc1ccccc1/N=C(/N)Nc1ccc(N)cc1C` showed an IC50 of 4.35 µM.

As for `Cc1cc(Br)ccc1N=C(N)Nc1ccc(Br)cc1C`, the IC50 is over 10 µM. Molecule `ONC(=NC1CCCCC1)NC1CCCCC1` yielded an IC50 of over 10 µM. On the same count and under the same terms, with `Cc1ccc(N=C(N)Nc2ccc(C)cc2)cc1` the figure was 31 µM; with `N=C(NC12CC3CC(CC(C3)C1)C2)NC12CC3CC(CC(C3)C1)C2`, over 10 µM. On the same count and under the same terms, with `N=C(NC1CCCCC1)NC12CC3CC(CC(C3)C1)C2` the figure was over 10 µM. `CCCCNC(=N)NCCCC` gave an IC50 of 49 µM.

The target in another test is Glutamate [NMDA] receptor. Description: (§1) In vitro inhibitory activity against [3H](+)-MK-801 binding to PCP receptor in guinea pig brain membrane homogenates. The class given is cell membranes, Cavia porcellus. In short, it runs like this: (§2)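 [3H](+)-MK-801 (97 Ci/mmol) at 1 nM final with guinea pig brain membranes at 150 μg protein/mL. Assay and filtration buffer was 5 mM Tris-HCl pH 7.4. Incubation 4 h at 25 °C. Nonspecific binding measured with 10 μM TCP or MK-801. Bound ligand collected by glass-fiber filtration and counted by scintillation. IC50 taken from displacement curves.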
As to `NC1=Nc2cccc3cccc(c23)N1`, the IC50 was over 10 µM.

`N=C(Nc1ccccc1I)NC1CC2CCC1C2` (stereo not drawn) displayed an IC50 of over 10 µM.

Consider `Cc1ccccc1NC(N)=NC1CC2CCC1C2` (stereo not drawn), for which the IC50 was over 10 µM. The same measure, in the same setting: with `CN=C(NC1CCCCC1)NC1CCCCC1` the figure was over 10 µM.

The target of another test is Glutamate [NMDA] receptor. The test is described as §1. The test is classed as cell membranes, Cavia porcellus. In short, it runs like this: as §2
With `N=C(Nc1cccc2ccccc12)Nc1cccc2ccccc12`, the IC50 was 0.134 µM. Same read-out and setting: with `Cc1ccccc1/N=C(/N)Nc1ccccc1/C=C/c1ccccc1` the figure was over 10 µM; with `Cc1ccccc1NC(=N)Nc1ccccc1C` [DITOLYLGUANIDINE], 10.7 µM; with `Cc1ccccc1/N=C(\N)NC1C2CC3CC(C2)CC1C3` (stereo not drawn), over 10 µM.

The molecule `N=C(NC1CC2CCC1C2)NC1CC2CCC1C2` (stereo not drawn) [listing 1 of 2 here] had a half-maximal inhibitory concentration (IC50) of 5 µM. Same read-out and setting: with `CC(C)c1cccc(NC(=N)Nc2cccc(C(C)C)c2)c1` the figure was 0.498 µM; with `Cc1ccccc1/N=C(\N)NC12CC3CC(C)(CC(C)(C3)C1)C2`, 2 µM; with `CC(C)c1ccccc1N=C(N)Nc1ccccc1C(C)C`, 0.275 µM. Still for that read-out and setting: the value for `N=C(Nc1ccccc1/C=C/c1ccccc1)NC1C2CC3CC(C2)CC1C3` (stereo not drawn) was over 10 µM. Take `N=C(Nc1ccccc1/C=C/c1ccccc1)NC12CC3CC(CC(C3)C1)C2`: the IC50 came to 3.5 µM. Take `N=C(Nc1ccccc1CCc1ccccc1)NC12CC3CC(CC(C3)C1)C2`: the IC50 was over 10 µM. Still for that read-out and setting: with `CCCc1cccc(NC(=N)Nc2cccc(CCC)c2)c1` the figure was 2.11 µM; with `CCc1cccc(NC(=N)Nc2cccc(CC)c2)c1`, 0.168 µM; with `N=C(NC1CC2CCC1C2)NC1CC2CCC1C2` (stereo not drawn) [listing 2 of 2 here], over 10 µM. The same measure, in the same setting: the value for `N=C(Nc1ccccc1I)NC1CC2CCC1C2` (stereo not drawn) was over 10 µM; that for `N=C(Nc1ccccc1I)Nc1ccccc1/C=C/c1ccccc1` was over 10 µM. Regarding `CC(C)(C)c1ccccc1N=C(N)Nc1ccccc1C(C)(C)C`, the IC50 amounted to 38.3 µM. Turning to `CCc1ccc(NC(=N)Nc2ccc(CC)cc2)cc1`, the IC50 turned out to be 10.3 µM. With `N=C(Nc1ccccc1/C=C/c1c(F)c(F)c(F)c(F)c1F)NC12CC3CC(CC(C3)C1)C2`, the IC50 was over 10 µM. Turning to `CC12CC3CC(C)(C1)CC(/N=C(\N)Nc1ccccc1/C=C/c1ccccc1)(C3)C2`, the IC50 was over 10 µM. The same measure, in the same setting: the value for `Cc1ccccc1NC(N)=NC1CC2CCC1C2` (stereo not drawn) was over 10 µM; that for `NC(=Nc1ccccc1I)Nc1ccccc1I` was 0.24 µM; that for `Cc1cccc(NC(=N)Nc2cccc(C)c2)c1` was 0.33 µM. Same read-out and setting: the value for `CC12CC3CC(C)(C1)CC(/N=C(\N)Nc1ccccc1I)(C3)C2` was 4 µM; that for `Cc1ccccc1N/C(N)=N/C1CC[C@@]2(C)C(=CCC3C2CC[C@@]2(C)C3CC[C@@H]2C(C)CCCC(C)C)C1` (stereo partly drawn) was over 10 µM; that for `NC(=Nc1ccccc1-c1ccccc1)Nc1cccc2ccccc12` was over 10 µM. Same read-out and setting: the value for `Cc1ccccc1NC(N)=NC1CC2CCC1(C)C2(C)C` (stereo not drawn) was 5 µM; that for `NC(=Nc1ccccc1-c1ccccc1)Nc1ccccc1-c1ccccc1` was over 10 µM. Consider `NC(=Nc1ccccc1I)NC12CC3CC(CC(C3)C1)C2`, for which the IC50 is over 10 µM. Same read-out and setting: the value for `NC(=Nc1ccccc1-c1ccccc1)NC12CC3CC(CC(C3)C1)C2` was over 10 µM; that for `CCc1ccccc1N=C(N)Nc1ccccc1CC` was 0.82 µM; that for `N=C(Nc1ccccc1I)NC1C2CC3CC(C2)CC1C3` (stereo not drawn) was over 10 µM. Turning to `CCCCCCCCN=C(NC1CCCCC1)NC1CCCCC1`, the IC50 is over 10 µM. On the same count and under the same terms, the value for `CC1(C)C2CCC1(C)C(/N=C(\N)Nc1ccccc1I)C2` (stereo not drawn) was over 10 µM; that for `Cc1ccccc1N=C(N)NC1CCCCC1` was 10 µM. On the same count and under the same terms, with `CC(C)(C)/N=C(\N)Nc1ccccc1I` the figure was over 9.6 µM; with `N/C(=N\c1ccccc1[N+](=O)[O-])NC12CC3CC(CC(C3)C1)C2`, over 10 µM; with `N=C(NC1C[C@H]1c1ccccc1)NC12CC3CC(CC(C3)C1)C2` (stereo partly drawn), over 10 µM. The same measure, in the same setting: with `N=C1N(c2ccccc2)CCN1c1ccccc1` the figure was over 10 µM; with `CC(=O)[C@H]1CCC2C3CC=C4CC(/N=C(\N)Nc5ccccc5C)CC[C@]4(C)C3CC[C@@]21C` (stereo partly drawn), over 10 µM; with `Cc1cc(N)ccc1N=C(N)Nc1cccc(O)c1`, over 10 µM. In turn, `Cc1ccc(N=C(N)Nc2ccc(C)cc2)cc1` yielded an IC50 of 13.3 µM. The same measure, in the same setting: with `NC1=Nc2ccccc2-c2ccccc2N1` the figure was over 10 µM; with `CC(C)c1ccc(NC(=N)Nc2ccc(C(C)C)cc2)cc1`, 26.8 µM.

A further test deals with sigma receptor (guinea pig). Description: In vitro inhibitory activity against [3H]- (+)-3-PPP binding to sigma receptor in guinea pig brain membrane homogenates.
In turn, `N=C(N)N(c1ccccc1)c1ccccc1` came in with an IC50 of over 100 µM.
